Compounds with a hit are over-represented: about 3.6% of the library has one in this group of screens.
SR-BI uptake up = enhances SR-BI lipid uptake from DiI-HDL; CHO ldlA[mSR-BI] cells, DiI-HDL uptake fluorescence, 3 h; 100 = double the neutral-control signal; activation, % at 12.5 µM; 320,000 compounds, 0.096% hits; AID 504775;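 active = mean replicate activation of at least 60% and every replicate at or above 60%; inconclusive = mean or all-replicate condition met, but not both; inactive = mean below 60% and not all replicates reaching 60%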;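 also: 0% = median plate neutral-control signal and 100% = twice that signal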
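System: CHO ldlA[mSR-BI] cells / Medium: HEPES-buffered (25 mM, pH 7.4) F12 plus 0.5% BSA / Probe or stimulus: labelled HDL, 10 µg/mL / Doses: single compound concentration, delivered by pin transfer / Schedule: 3 h, 37 °C / Measured by: DiI fluorescence, bottom read / Measure: cell-associated DiI fluorescence as measure of HDL uptake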
MITF act = activators of MITF-driven TRPM1 promoter activity in SK-MEL-5 cells; SK-MEL-5 TRPM1-promoter luciferase, 24 h; % of positive control, neutral wells = 0; activation, % at 12.5 µM; 300,000 compounds, 0.75% hits;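 active = mean activation of at least 80% with every replicate also reaching 80%; inconclusive = mean reaches 80% but some replicate falls short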;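 also: 0% = neutral control wells and 100% = parthenolide positive control wells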
HSF-1 act = increases HSF-1 driven luciferase reporter signal; NIH3T3-HGL HSF-1 luciferase reporter, MG132, 8 h; 100% = twice DMSO control signal; activation, % at 9 µM; 300,000 compounds, 1.7% hits;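 active = mean replicate activation of at least 50% with a set share of replicates each reaching 50%; inconclusive = only one of those two conditions met; inactive = mean below 50% and too few replicates reaching it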;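 also: 0% = median of the neutral control wells and 100% = twice that signal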
SR-BI DiI inh = blocks mouse SR-BI lipid uptake from DiI-HDL; Q61009; ldlA[mSR-BI] CHO cells, DiI-HDL uptake fluorescence, 3 h; inhibition, % at 12.5 µM; 320,000 compounds, 0.96% hits; AID 488896;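 active = mean replicate inhibition of at least 70% and a set share of replicates each scoring 70 or more; inconclusive = meets just one of the two criteria; inactive = fails both criteria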;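 also: 0% = median of neutral control wells and 100% = median of positive control wells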
Target sequence (Q61009 whole entry, looked up): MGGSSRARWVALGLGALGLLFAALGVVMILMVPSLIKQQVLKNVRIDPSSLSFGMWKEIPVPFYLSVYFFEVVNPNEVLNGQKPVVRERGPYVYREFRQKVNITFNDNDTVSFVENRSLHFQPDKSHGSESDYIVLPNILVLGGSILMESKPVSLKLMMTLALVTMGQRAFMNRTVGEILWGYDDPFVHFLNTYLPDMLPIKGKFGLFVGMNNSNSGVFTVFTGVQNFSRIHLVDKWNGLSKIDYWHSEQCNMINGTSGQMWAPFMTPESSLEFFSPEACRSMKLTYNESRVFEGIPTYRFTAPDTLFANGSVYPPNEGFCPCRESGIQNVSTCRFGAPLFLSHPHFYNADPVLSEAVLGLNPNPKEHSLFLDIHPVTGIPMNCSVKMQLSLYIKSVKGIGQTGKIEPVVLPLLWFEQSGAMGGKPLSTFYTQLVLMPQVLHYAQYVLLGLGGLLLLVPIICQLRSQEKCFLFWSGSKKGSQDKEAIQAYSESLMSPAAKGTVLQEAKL
Wnt bcat act = activators of Wnt/beta-catenin signaling | 300,000 compounds, 1.2% hits | activation, % at 9.35 µM | Wnt/beta-catenin reporter cell assay, activator, plate reader | AID 743398; in the data active = activation above about 30%, passing the limit was not always enough; inconclusive = no clear call, values can overlap the other calls;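 also: 0% = neutral control wells and 100% = positive control wells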
* hit, by the source's call; ? = inconclusive; / = no result shown.

SMILES	SR-BI uptake up	MITF act	HSF-1 act	SR-BI DiI inh	Wnt bcat act
COc1ccccc1N1CN(S(=O)(=O)c2ccc(C)cc2)c2nc3ccccc3nc21	-2	-26	/	2	3
Cc1cc(=O)[nH]c(N/N=C/c2ccccc2Cl)n1	0	42	4	0	3
O=C(CN1CCOCC1)Nc1ccc(C2CCCCC2)cc1	1	42	14	-1	31*
S=c1[nH]nc(-c2ccccc2)n1/N=C/c1ccc(-c2ccccc2Cl)o1	24	-5	151*	-24	/
CC(C)CN(C(=O)COC(=O)c1ccccc1SCC(=O)N1CCCC1)C1CCS(=O)(=O)C1 (configuration not stated)	5	3	/	-5	3
O=S(=O)(Nc1cccc2cccnc12)c1ccc(S(=O)(=O)N2CCCC2)cc1	22	-15	189*	-22	/
CC(C)(C(=O)N1CCC1(C)C(=O)NS(=O)(=O)c1cccc(Cl)c1)c1ccccc1 (configuration not stated)	/	/	/	/	-1
Cc1nc(N2CCC(C)CC2)c2c(C)c(C(=O)Nc3ccc4c(c3)OCCO4)sc2n1	-69	11	2	69	-3
Brc1ccc(OCCOCCOc2cccc3cccnc23)cc1	7	3	20	-7	/
CC(C)Oc1ccc2ccccc2c1CNC[C@H]1O[C@@H](n2cnc(C(N)=O)n2)[C@H](O)[C@@H]1O	-5	-3	/	5	0
Cc1ccc(S(=O)(=O)Nc2ccc3c(c2)nc(CCN2CCN(c4ccccn4)CC2)n3C)cc1	-34	3	-6	34	-1
Cc1ccc(NC(=O)CN(C)CC(=O)NC2CCCc3ccccc32)cc1 (configuration not stated)	/	3	-4	/	40*
Cc1ccc(NC(=O)c2ccc3nc[nH]c3c2)c(O)c1	6	27	66*	-6	7
CCn1c(C)nc2cc(C(=O)N/N=C(\C)c3ccccc3O)ccc21	-63	90*	15	63	6
Cc1occc1C(=O)N=Nc1c(O)[nH]c2ccc(Br)cc12	/	/	50*	/	/
COc1ccc([C@@H]2CC(=O)[C@@H]3CN(S(=O)(=O)c4ccc(C)cc4)[C@H](c4ccccc4)C[C@@H]3N2S(=O)(=O)c2ccccc2)cc1	/	/	/	/	-2
Cc1c(NC(=O)C(C)N2CC(C)OC(C)C2)c(=O)n(-c2ccccc2)n1C (configuration not stated)	16	/	60*	-16	1
CCCCNc1c(-c2cccnc2)nc2nc(C)cc(C)n12	/	/	/	/	-2
c1ccc(Nc2scc(-c3ccccc3)[n+]2Cc2ccco2)cc1	/	72	25	/	53*
NC(=O)C(C(=O)/C=C/c1ccc(Cl)cc1)=C1SCCS1	/	-37	210*	/	-2
CCCCNc1c(-c2ccc(-c3ccc(C(C)=O)cc3)c(OC)c2)nc2cc(C)ccn12	-72	44	/	72*	2
O=C(CN1CCN(c2ccc(O)cc2)CC1)Nc1ccc2c(c1)OCCCO2	-75	-5	/	75*	-7
CCOc1ccccc1NC(=O)c1ccc(S(=O)(=O)N2CCCCC2)cc1	-76	-8	23	76*	-1
COc1cc(F)ccc1-c1cc(C(=O)Nc2cc(OC)c(OC)c(OC)c2)[nH]n1	/	/	/	/	1
Cc1cc(C(=O)CSc2nnc(-c3ccccc3F)o2)c(C)n1Cc1cccs1	1	2	2	-1	-1
SMILES	SR-BI uptake up	MITF act	HSF-1 act	SR-BI DiI inh	Wnt bcat act
O=C(c1ccccc1)c1cnc(Nc2ccc(Cl)c(Cl)c2)s1	5	/	9	-5	/
CCN(CC(=O)Nc1ccc(NC(C)=O)cc1)C(=O)CCCOc1ccc(C(C)(C)C)cc1	-28	7	-13	28	-1
COC(=O)C1=C(C)N(C)C(=NCc2cccc(C(F)(F)F)c2)NC1c1cccc(Cl)c1 (configuration not stated)	/	/	/	/	-12
CC(C)Sc1nnc(NC(=O)c2ccc3c(c2)OCO3)s1	-7	88*	25	7	0
COc1cc(C(=O)Nc2cccc(-n3cnnn3)c2)cc(OC)c1OC	-77	-1	-5	77*	-3
O=C1CSC(c2cn(-c3ccccc3)nc2-c2ccc3c(c2)OCCO3)N1CCN1CCOCC1 (configuration not stated)	14	1	58*	-14	/
Cn1nc(C(C)(C)C)cc1N1C(=O)CCC1(C)C(=O)Nc1ccc2c(c1)OCCO2 (configuration not stated)	/	/	/	/	-4
CC(=O)Oc1cc2c(cc1Cl)C(c1cccs1)CC1(CC(C)(C)NC(=S)N1)O2 (configuration not stated)	-75	-5	-11	75*	/
O=C(Nc1ccc2c(c1)CCCN2C(=O)c1cccs1)c1ccccc1	-21	29	33	21	4
CC(NCCN(C)C)C1CCC2C3CCc4cc(O)ccc4C3CCC12C (configuration not stated)	10	-87	/	-10	-2
Cc1ccccc1NS(=O)(=O)c1cccc(-c2nnc(-c3ccccc3)o2)c1	15	/	3	-15	/
O=C(NCCc1ccccc1)c1ccc(Cl)nc1	15	59	23	-15	39*
COc1cccc(NC(=O)NC2CCN(Cc3nnnn3Cc3ccc4c(c3)OCO4)CC2)c1	-30	-8	4	30	-3
CCc1cccc2c(C(=O)COC(=O)/C=C/c3ccc(O)c(OC)c3)c[nH]c12	-76	0	48	76*	-5
COCCN1C(=O)c2ccccc2C1c1nnnn1Cc1ccccc1 (configuration not stated)	/	/	/	/	-4
CCOC(=O)CSc1nc2ccc(C)cc2cc1C#N	-24	134*	68*	24	-1
O=C(C1CCCN(S(=O)(=O)c2ccc(F)cc2)C1)N1CCOCC1 (configuration not stated)	-32	60	/	32	43*
Cc1[nH]c2ccccc2c1C(=O)/C=C/c1ccccc1	/	23	70*	/	-2
COc1ccc(Nc2cc(C(=O)NC3CCCC3)c3ccccc3n2)c(OC)c1	-88	0	2	88*	2
CC1=C(C(=O)N(C)C)CC(CC(=O)NCCCCc2ccccc2)C(=O)N1Cc1ccc(C(C)(C)C)cc1 (configuration not stated)	/	/	/	/	-5
COc1ccc(/C(N)=N/OC(=O)COc2ccccc2Cl)cc1	34	60	58*	-34	0
COc1ccc2nc3n(c(=O)c2c1)-c1ccc(Cl)cc1C(=O)NC3Cc1ccc(O)cc1 (configuration not stated)	-31	-2	/	31	0
Cc1cc(NC(=O)c2ccccc2)n(-c2nc3ccccc3[nH]2)n1	-64	6	6	64	-5
O=C(C[n+]1ccc(-c2cc(C(=O)Nc3cccc(C(F)(F)F)c3)c3ccccc3n2)cc1)c1cccc([N+](=O)[O-])c1	-87	-1	-5	87*	-6
Cc1sc(=NC(=O)c2ccco2)n(C)c1-c1ccc(F)cc1	-7	101*	43	7	/
SMILES	SR-BI uptake up	MITF act	HSF-1 act	SR-BI DiI inh	Wnt bcat act
COc1ccccc1C(=O)Nc1ccc(N2CCN(S(C)(=O)=O)CC2)cc1	-52	/	78*	52	/
COc1cccc(-c2cnc(C(O)c3cc(C)c(OC)c(C)c3)[nH]2)c1 (configuration not stated)	/	/	/	/	-3
Fc1ccc(NC(=S)Nc2cc(Cl)ccc2Cl)cc1	-18	-8	77*	18	-8
Cc1nnc(-n2cccc2)s1	/	/	/	/	0
CCC(=O)N1CCC1(C)C(=O)Nc1ccc(C)c(C)c1 (configuration not stated)	/	/	/	/	-2
Oc1ccccc1-c1nnc(COc2ccc(Cl)cc2Cl)o1	9	96*	26	-9	?
O=C(O)Cn1nncc1-c1ccc(C(F)(F)F)cc1	/	/	/	/	-1

Screening data from PubChem BioAssay.
